Test results taken from ChEMBL document CHEMBL1155999, “Discovery and biological profile of isoindolinone derivatives as novel metabotropic glutamate receptor 1 antagonists: a potential treatment for psychotic disorders” (Bioorg Med Chem Lett, 2009).
Activity calls are given as the source filed them. The calls are words filed in the database; no cut-off is given here.

Columns and labels:
[1] = target: T1, Metabotropic glutamate receptor 1 (Homo sapiens, UniProt Q13255); test: Antagonist activity at human mGluR1 receptor expressed in CHO cell membranes assessed as inhibition of L-glutamate-induced calcium mobilization by FLIPR; type: functional, cell-based
Outline: (§1)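 Human mGluR1a stably expressed in CHO cells; antagonism read as inhibition of the intracellular Ca2+ rise on FLIPR. IC50 is the mean of at least three independent determinations, each run in duplicate, reported ± SEM.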

[2] = Oral bioavailability in rat at 3 mg/kg; type: ADME, organism-based; details: in vivo
Outline: (§2)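 Rats dosed orally at 3 mg/kg and intravenously at 1 mg/kg. Oral bioavailability (F), half-life and total plasma clearance were derived from the plasma profiles.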

[3] = target: Metabotropic glutamate receptor 5 (Homo sapiens, UniProt P41594); test: Antagonist activity at human mGluR5 receptor expressed in CHO cell membranes assessed as inhibition of L-glutamate-induced calcium mobilization by FLIPR; type: functional, cell-based
[4] = Half life in rat at 3 mg/kg, po and 1 mg/kg, iv; type: ADME, organism-based; details: in vivo; outline: as §2
[5] = Octanol to water distribution coefficient, log D at pH 7.4; type: physicochemical
[6] = Plasma clearance in rat at 3 mg/kg, po and 1 mg/kg, iv; type: ADME, organism-based; outline: as §2
[7] = Plasma clearance in rat at 1 mg/kg, po and 0.3 mg/kg, iv; type: ADME, organism-based
Outline: (§3)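 Rats dosed orally at 1 mg/kg and intravenously at 0.3 mg/kg. Oral bioavailability, half-life and total plasma clearance were derived from the plasma profiles.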

[8] = target: Metabotropic glutamate receptor 8 (Homo sapiens, UniProt O00222); test: Antagonist activity at human mGluR8 receptor expressed in CHO cell membranes assessed as inhibition of L-glutamate-induced calcium mobilization by FLIPR; type: functional, cell-based
[9] = test system: Mus musculus; test: Plasma concentration in mouse at 1 mg/kg, po after 30 mins
[10] = Oral bioavailability in rat at 1 mg/kg; type: ADME, organism-based; details: in vivo; outline: as §3
[11] = test system: Brain; test: Drug uptake in mouse brain at 1 mg/kg, po after 30 mins; details: in vivo, 0.5 h
[12] = target: Metabotropic glutamate receptor 2 (Homo sapiens, UniProt Q14416); test: Antagonist activity at human mGluR2 receptor expressed in CHO cell membranes assessed as inhibition of L-glutamate-induced calcium mobilization by FLIPR; type: functional, cell-based
[13] = target: Metabotropic glutamate receptor 1 (Rattus norvegicus, UniProt P23385); test: Antagonist activity at rat mGluR1 receptor expressed in CHO cell membranes assessed as inhibition of L-glutamate-induced calcium mobilization by FLIPR; type: functional, cell-based
[14] = test system: Rattus norvegicus; test: Induction of catalepsy in rat at 30 mg/kg, po
[15] = target: T1, Metabotropic glutamate receptor 1; test: Antagonist activity at human mGluR1 receptor quisqualic acid binding site expressed in CHO cell membranes assessed as inhibition of L-glutamate-induced calcium mobilization by FLIPR; type: functional; outline: as §1
[16] = test system: Rattus norvegicus; test: Antipsychotic-like effect in rat assessed as inhibition of MAP-induced prepulse inhibition at 1 mg/kg, po; type: functional, organism-based; set-up: dose 1 mg/kg
Outline: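 Rat prepulse inhibition model of methamphetamine-induced disruption. Test article given orally at 1 mg/kg.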

[17] = Half life in rat at 1 mg/kg, po and 0.3 mg/kg, iv; type: ADME, organism-based; details: in vivo; outline: as §3

Metabotropic glutamate receptor 5, sequence (P41594 whole entry): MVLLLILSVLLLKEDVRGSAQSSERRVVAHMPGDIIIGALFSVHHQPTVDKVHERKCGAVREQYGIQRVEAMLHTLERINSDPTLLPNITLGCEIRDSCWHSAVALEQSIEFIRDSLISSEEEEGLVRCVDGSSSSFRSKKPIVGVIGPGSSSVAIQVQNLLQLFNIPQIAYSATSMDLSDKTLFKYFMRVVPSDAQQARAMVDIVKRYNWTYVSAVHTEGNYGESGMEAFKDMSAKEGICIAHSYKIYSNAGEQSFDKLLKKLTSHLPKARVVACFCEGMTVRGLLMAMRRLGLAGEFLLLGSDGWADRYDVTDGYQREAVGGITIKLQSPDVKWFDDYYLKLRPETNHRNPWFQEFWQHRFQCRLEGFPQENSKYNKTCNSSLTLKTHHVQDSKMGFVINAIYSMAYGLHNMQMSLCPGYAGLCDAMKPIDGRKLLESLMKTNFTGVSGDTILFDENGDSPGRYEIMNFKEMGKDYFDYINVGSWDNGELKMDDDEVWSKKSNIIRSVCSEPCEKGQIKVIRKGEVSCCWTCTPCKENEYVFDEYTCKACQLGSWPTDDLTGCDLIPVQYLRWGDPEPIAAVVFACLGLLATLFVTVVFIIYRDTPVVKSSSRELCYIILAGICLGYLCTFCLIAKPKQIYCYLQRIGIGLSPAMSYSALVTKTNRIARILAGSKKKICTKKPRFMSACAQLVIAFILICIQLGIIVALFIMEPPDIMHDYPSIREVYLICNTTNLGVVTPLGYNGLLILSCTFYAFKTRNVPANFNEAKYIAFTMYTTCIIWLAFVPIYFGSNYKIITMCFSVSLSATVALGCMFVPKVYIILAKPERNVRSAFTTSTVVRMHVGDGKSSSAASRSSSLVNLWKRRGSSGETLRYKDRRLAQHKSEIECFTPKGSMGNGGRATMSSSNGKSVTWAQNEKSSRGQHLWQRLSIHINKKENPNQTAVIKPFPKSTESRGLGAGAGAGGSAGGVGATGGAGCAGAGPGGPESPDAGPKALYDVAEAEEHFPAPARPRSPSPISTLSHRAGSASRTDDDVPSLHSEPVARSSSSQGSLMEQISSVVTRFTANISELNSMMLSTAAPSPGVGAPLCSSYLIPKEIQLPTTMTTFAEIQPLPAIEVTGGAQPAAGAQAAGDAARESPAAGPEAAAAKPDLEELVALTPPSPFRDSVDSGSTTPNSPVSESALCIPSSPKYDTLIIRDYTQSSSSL
T1 sequence (Q13255 whole entry): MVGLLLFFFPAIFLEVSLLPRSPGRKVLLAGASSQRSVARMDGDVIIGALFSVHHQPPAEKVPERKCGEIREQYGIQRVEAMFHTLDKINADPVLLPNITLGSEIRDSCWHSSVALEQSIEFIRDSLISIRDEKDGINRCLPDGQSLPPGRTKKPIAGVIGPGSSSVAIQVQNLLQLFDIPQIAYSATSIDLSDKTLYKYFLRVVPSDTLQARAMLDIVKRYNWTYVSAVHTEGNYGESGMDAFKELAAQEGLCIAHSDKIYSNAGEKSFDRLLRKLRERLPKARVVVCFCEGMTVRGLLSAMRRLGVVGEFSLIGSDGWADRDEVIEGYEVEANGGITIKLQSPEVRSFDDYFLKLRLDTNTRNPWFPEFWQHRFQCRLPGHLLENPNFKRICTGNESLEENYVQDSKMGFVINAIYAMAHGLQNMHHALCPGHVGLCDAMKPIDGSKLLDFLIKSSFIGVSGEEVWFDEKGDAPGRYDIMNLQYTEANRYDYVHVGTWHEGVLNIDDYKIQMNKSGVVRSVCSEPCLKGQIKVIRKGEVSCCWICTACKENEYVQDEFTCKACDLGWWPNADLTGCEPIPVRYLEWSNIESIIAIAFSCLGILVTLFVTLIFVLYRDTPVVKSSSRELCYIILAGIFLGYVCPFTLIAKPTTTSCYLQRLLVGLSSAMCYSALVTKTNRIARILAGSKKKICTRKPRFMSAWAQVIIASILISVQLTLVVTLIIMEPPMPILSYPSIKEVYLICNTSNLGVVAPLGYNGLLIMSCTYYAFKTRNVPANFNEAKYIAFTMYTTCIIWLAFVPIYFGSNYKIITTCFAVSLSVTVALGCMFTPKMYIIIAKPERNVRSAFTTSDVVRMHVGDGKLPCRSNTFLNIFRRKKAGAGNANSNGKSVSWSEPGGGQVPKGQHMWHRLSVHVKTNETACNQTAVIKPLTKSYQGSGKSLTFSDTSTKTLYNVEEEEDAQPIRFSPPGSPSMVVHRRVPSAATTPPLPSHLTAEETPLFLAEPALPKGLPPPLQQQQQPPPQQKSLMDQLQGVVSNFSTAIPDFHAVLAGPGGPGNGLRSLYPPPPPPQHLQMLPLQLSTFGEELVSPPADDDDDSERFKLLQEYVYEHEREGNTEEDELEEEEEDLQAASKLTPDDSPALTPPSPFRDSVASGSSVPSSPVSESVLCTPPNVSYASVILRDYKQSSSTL
Metabotropic glutamate receptor 2, sequence (Q14416 whole entry): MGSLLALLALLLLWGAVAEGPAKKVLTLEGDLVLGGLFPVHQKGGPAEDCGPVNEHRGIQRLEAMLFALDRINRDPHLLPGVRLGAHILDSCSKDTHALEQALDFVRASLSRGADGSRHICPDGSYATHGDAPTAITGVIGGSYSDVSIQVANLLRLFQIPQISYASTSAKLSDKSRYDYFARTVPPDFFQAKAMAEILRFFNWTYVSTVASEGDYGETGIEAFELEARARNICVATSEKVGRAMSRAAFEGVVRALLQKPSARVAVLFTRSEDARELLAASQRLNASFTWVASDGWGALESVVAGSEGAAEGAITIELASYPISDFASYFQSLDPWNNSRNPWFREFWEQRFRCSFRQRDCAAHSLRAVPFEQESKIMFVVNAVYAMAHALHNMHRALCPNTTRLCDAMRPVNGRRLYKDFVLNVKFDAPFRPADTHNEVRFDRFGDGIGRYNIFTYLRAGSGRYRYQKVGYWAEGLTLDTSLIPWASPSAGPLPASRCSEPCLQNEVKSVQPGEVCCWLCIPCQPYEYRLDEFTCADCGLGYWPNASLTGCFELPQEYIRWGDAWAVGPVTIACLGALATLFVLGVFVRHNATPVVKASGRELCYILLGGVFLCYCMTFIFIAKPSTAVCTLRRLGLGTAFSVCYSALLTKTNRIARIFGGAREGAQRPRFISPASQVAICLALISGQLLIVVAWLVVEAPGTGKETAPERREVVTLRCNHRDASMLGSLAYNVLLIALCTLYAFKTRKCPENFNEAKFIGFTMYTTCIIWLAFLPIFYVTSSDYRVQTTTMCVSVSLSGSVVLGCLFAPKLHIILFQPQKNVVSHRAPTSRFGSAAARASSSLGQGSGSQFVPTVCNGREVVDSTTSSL
Metabotropic glutamate receptor 1 (Rattus norvegicus, UniProt P23385), sequence (P23385 whole entry): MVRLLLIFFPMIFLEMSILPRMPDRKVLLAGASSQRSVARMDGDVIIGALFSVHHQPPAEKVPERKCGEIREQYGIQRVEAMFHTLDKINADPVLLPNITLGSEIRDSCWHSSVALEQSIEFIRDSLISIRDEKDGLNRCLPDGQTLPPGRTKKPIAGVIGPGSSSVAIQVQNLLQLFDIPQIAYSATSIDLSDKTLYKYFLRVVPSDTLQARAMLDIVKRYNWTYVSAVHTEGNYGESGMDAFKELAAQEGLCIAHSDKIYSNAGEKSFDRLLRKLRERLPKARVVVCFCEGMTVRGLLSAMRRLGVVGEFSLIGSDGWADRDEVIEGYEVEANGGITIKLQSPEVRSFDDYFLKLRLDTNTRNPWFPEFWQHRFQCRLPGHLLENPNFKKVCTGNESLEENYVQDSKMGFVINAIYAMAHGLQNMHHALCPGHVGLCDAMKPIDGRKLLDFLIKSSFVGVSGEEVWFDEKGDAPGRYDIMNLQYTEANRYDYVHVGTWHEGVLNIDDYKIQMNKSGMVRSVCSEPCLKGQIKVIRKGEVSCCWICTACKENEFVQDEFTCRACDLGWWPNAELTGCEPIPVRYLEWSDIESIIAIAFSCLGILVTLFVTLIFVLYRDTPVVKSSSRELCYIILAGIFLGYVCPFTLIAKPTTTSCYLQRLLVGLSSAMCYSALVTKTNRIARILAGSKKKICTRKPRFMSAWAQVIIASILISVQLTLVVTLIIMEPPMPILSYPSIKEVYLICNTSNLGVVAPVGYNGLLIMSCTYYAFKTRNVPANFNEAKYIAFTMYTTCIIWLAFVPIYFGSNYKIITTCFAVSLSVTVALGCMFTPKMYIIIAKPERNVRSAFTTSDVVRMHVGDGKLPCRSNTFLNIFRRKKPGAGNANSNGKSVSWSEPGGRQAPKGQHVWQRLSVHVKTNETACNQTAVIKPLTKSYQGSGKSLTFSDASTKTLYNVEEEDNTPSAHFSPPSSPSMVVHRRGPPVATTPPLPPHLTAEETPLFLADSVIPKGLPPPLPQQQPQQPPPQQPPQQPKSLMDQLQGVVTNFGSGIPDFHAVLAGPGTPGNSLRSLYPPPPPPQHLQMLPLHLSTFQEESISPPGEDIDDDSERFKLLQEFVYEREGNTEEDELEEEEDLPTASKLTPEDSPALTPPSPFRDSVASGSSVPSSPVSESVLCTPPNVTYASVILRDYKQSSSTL

Which IC50 [1] does the source give for `Cc1c(-c2ccc(C(=O)C3CC3)cc2)nnn1-c1cccnc1` here?
The IC50 was 22 nM.

Which bioavailability [2] does the source give for `Cc1c(-c2ccc3c(c2)CN(C(C)C)C3=O)nnn1-c1cccnc1F` here?
Its bioavailability is 96%.

And the IC50 [3]?
Its IC50 is 2300 nM.

And the IC50 [1]?
Its IC50 is 5.5 nM.

What about the half-life [4] of the same compound?
Its half-life is 132 min.

And the logD [5]?
The logD was 2.2.

And the clearance [6]?
The clearance was 5.9 mL/min/kg.

Which bioavailability [2] does the source give for `Cc1c(-c2ccc3c(c2)CN(C2CC2)C3=O)nnn1-c1cccnc1F` here?
Its bioavailability is 100%.

What about the IC50 [3] of the same compound?
Its IC50 is 5400 nM.

What about the IC50 [1] of the same compound?
The IC50 was 3.5 nM.

And the half-life [4]?
The half-life was 36 min.

What about the logD [5] of the same compound?
Its logD is 1.9.

And the clearance [6]?
The clearance was 8.1 mL/min/kg.

For `Cc1c(-c2ccc3c(c2)CCC3=O)nnn1-c1cccnc1`, which IC50 [1] is on record?
The IC50 was 69 nM.

With `Cc1c(-c2ccc3ncccc3c2)nnn1-c1cccnc1` as the compound, how does the IC50 [1] read?
The IC50 was 4.9 nM.

With `Cc1c(-c2ccc3[nH]ccc3c2)nnn1-c1cccnc1` as the compound, how does the IC50 [1] read?
Its IC50 is 250 nM.

Which bioavailability [2] does the source give for `CCCN1Cc2cc(-c3nnn(-c4cccnc4F)c3C)ccc2C1=O` here?
The bioavailability was 100%.

What about the IC50 [3] of the same compound?
The IC50 was 2800 nM.

And the IC50 [1]?
The IC50 was 3.6 nM.

What about the half-life [4] of the same compound?
The half-life was 60 min.

What about the logD [5] of the same compound?
Its logD is 2.3.

What about the clearance [6] of the same compound?
Its clearance is 5.5 mL/min/kg.

For `Cc1c(-c2ccc(C(=O)OC(C)C)cc2)nnn1-c1cccnc1`, which IC50 [1] is on record?
The IC50 was 33 nM.

Which IC50 [1] does the source give for `CCC(=O)c1ccc(-c2nnn(-c3cccnc3)c2C)cc1` here?
The IC50 was 170 nM.

Which IC50 [1] does the source give for `Cc1c(-c2ccc(C(=O)NC(C)C)cc2)nnn1-c1cccnc1` here?
Its IC50 is 210 nM.

Which IC50 [1] does the source give for `CC(=O)c1ccc(-c2nnn(-c3cccnc3)c2C)cc1` here?
The IC50 was 470 nM.

With `Cc1c(-c2ccc(C(=O)N3CCCC3)cc2)nnn1-c1cccnc1` as the compound, how does the IC50 [1] read?
Its IC50 is 1800 nM.

For `Cc1c(-c2ccc(C(=O)N(C)C(C)C)cc2)nnn1-c1cccnc1`, which IC50 [1] is on record?
The IC50 was 880 nM.

Which IC50 [1] does the source give for `Cc1c(-c2ccc(C(=O)c3ccccc3)cc2)nnn1-c1cccnc1` here?
Its IC50 is 3900 nM.

Which results are given for `Cc1c(-c2ccc3c(c2)CN(C(C)C)C3=O)nnn1-c1ccc(F)cc1F`?
clearance [7]: 20 mL/min/kg; IC50 [8]: > 10000 nM; concentration at 0.5 h [9]: 170 nM; bioavailability [10]: 46%; Drug uptake [11]: 0.45 nmol/g; IC50 [12]: > 10000 nM; IC50 [13]: 3.6 nM; Activity [14]: inactive; IC50 [15]: > 10000 nM; Activity [16]: Active; half-life [17]: 42 min

For `Cc1c(-c2ccc3c(c2)CC(C)(C)C3=O)nnn1-c1cccnc1`, which IC50 [1] is on record?
Its IC50 is 11 nM.

With `Cc1nc2cc(-c3nnn(-c4cccnc4)c3C)ccc2s1` as the compound, how does the IC50 [1] read?
The IC50 was 1500 nM.

Which IC50 [1] does the source give for `Cc1c(-c2ccc3ccccc3c2)nnn1-c1cccnc1` here?
The IC50 was 300 nM.

With `Cc1c(-c2ccc3c(c2)CC(C2CC2)C3=O)nnn1-c1cccnc1` (stereo not drawn) as the compound, how does the IC50 [1] read?
The IC50 was 2.6 nM.

Which results are given for `CCN1Cc2cc(-c3nnn(-c4cccnc4F)c3C)ccc2C1=O`?
bioavailability [2]: 62%; IC50 [3]: 1100 nM; IC50 [1]: 3.3 nM; half-life [4]: 18 min; logD [5]: 1.8; clearance [6]: 19 mL/min/kg

Which IC50 [1] does the source give for `Cc1c(-c2cccc(C(=O)OC(C)C)c2)nnn1-c1cccnc1` here?
The IC50 was 2400 nM.

With `Cc1c(C2=CCN(C(=O)N(C)C(C)C)CC2)nnn1-c1cccnc1F` as the compound, how does the IC50 [3] read?
The IC50 was over 10000 nM.

And the half-life [4]?
The half-life was 12 min.
